Test results from ChEMBL document CHEMBL4316620, “Dihydropyrrolones as bacterial quorum sensing inhibitors” (Bioorg Med Chem Lett, 2019).
The source made the active and inactive calls. The calls are words filed in the database; no cut-off is given here.

How the values were obtained:
[1] = Inhibition of quorum sensing system in Pseudomonas aeruginosa MH602 PlasB::gfp at 62.5 uM incubated for 15 hrs by GFP reporter gene assay
Method in brief: (§1)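 Reporter strain P. aeruginosa PlasB::gfp (PAMH602) makes its own AHL; lasB promoter drives GFP-ASV. Cultures incubated with compound over 250–31.25 µM at 37 °C for 15 h, then GFP fluorescence read at 535 nm. QSI expressed as % relative to untreated PAMH602 negative control. Furanone positive control.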

[2] = Inhibition of quorum sensing system in Pseudomonas aeruginosa MH602 PlasB::gfp at 125 uM incubated for 15 hrs by GFP reporter gene assay; method in brief: as §1
Pseudomonas aeruginosa [3] = assay: Inhibition of biofilm formation in Pseudomonas aeruginosa PAO1 at 62.5 uM incubated for 6 hrs by crystal violet staining based method; type: functional; settings: PAO1, 6 h
Method in brief: (§2)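 P. aeruginosa PA01 biofilm. Cultures grown with or without test compound for 6 h. Biofilm biomass quantified by crystal violet staining (OD550). % inhibition calculated relative to DMSO control.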

Pseudomonas aeruginosa [4] = assay: Toxicity in Pseudomonas aeruginosa MH602 PlasB::gfp assessed as inhibition of bacterial growth at 250 uM incubated for 15 hrs by spectrophotometry; type: organism-based; settings: MH602, 15 h, read-out: GI
Pseudomonas aeruginosa [5] = assay: Toxicity in Pseudomonas aeruginosa MH602 PlasB::gfp assessed as inhibition of bacterial growth at 62.5 uM incubated for 15 hrs by spectrophotometry; type: organism-based; settings: MH602, 15 h, read-out: GI
Pseudomonas aeruginosa [6] = assay: Toxicity in Pseudomonas aeruginosa MH602 PlasB::gfp assessed as inhibition of bacterial growth at 125 uM incubated for 15 hrs by spectrophotometry; type: organism-based; settings: MH602, 15 h, read-out: GI
Pseudomonas aeruginosa [7] = assay: Toxicity in Pseudomonas aeruginosa MH602 PlasB::gfp assessed as inhibition of bacterial growth at 31.25 uM incubated for 15 hrs by spectrophotometry; type: organism-based; settings: MH602, 15 h, read-out: GI
[8] = Inhibition of quorum sensing system in Pseudomonas aeruginosa MH602 PlasB::gfp at 31.25 uM incubated for 15 hrs by GFP reporter gene assay; method in brief: as §1
Pseudomonas aeruginosa [9] = assay: Inhibition of biofilm formation in Pseudomonas aeruginosa PAO1 at 250 uM incubated for 6 hrs by crystal violet staining based method; type: functional; settings: for inhibition at 250 µM: PAO1, 6 h; method in brief: as §2
[10] = Inhibition of quorum sensing system in Pseudomonas aeruginosa MH602 PlasB::gfp at 250 uM incubated for 15 hrs by GFP reporter gene assay; method in brief: as §1

Compound | inhibition [1] | inhibition [2] | inhibition at 62.5 µM (Pseudomonas aeruginosa [3]) | inhibition at 250 µM (Pseudomonas aeruginosa [4]) | inhibition at 62.5 µM (Pseudomonas aeruginosa [5]) | inhibition at 125 µM (Pseudomonas aeruginosa [6]) | inhibition at 31.25 µM (Pseudomonas aeruginosa [7]) | inhibition [8] | inhibition at 250 µM (Pseudomonas aeruginosa [9]) | inhibition [10] | inhibition (Pseudomonas aeruginosa [9])
C=C1C(c2ccc(Br)cc2)=CC(=O)N1c1ccsc1 | 59.9% | 75% | 47% | > 30% | ≤ 15% | 15 to 30% | ≤ 15% | 49.9% | 87.4% | 86% | 
COc1ccc(C2=CC(=O)NC2)cc1 | 27.2% | 48.5% |  | ≤ 15% | ≤ 15% | ≤ 15% | ≤ 15% | 26.9% |  | 66.5% | inactive
O=C1C=C(c2ccsc2)CN1 | 26.6% | 49.3% |  | ≤ 15% | ≤ 15% | ≤ 15% | ≤ 15% | 24.7% |  | 72.1% | inactive
C=C1NC(=O)C=C1c1cccc(F)c1 | 52.9% | 66.5% |  | ≤ 15% | ≤ 15% | ≤ 15% | ≤ 15% | 39.5% | 55.2% | 72.8% | 
O=C1C=C(c2ccc(Br)cc2)CN1 | 25% | 42.8% |  | ≤ 15% | ≤ 15% | ≤ 15% | ≤ 15% | 21.9% |  | 65.9% | inactive
O=C1C=C(c2ccccc2F)CN1 | 30.5% | 48.8% |  | ≤ 15% | ≤ 15% | ≤ 15% | ≤ 15% | 24.4% | 10.9% | 67.9% | 
C=C1C(c2ccc(Br)cc2)=CC(=O)N1c1ccc(F)cc1 | 34.5% | 49.7% |  | ≤ 15% | ≤ 15% | ≤ 15% | ≤ 15% | 9.23% | 27.7% | 57.9% | 
C=C1C(c2ccccc2F)=CC(=O)N1c1ccc(C)cc1 | 53.3% | 62.8% |  | ≤ 15% | ≤ 15% | ≤ 15% | ≤ 15% | 29.6% | 49.3% | 65% | 
C=C1C(c2ccc(Br)cc2)=CC(=O)N1c1ccc(Br)cc1 | 40.4% | 50.5% |  | ≤ 15% | ≤ 15% | ≤ 15% | ≤ 15% | 8.81% | 17% | 54.3% | 
O=C1C=C(c2ccc(F)cc2)CN1 | 28.7% | 40.2% |  | ≤ 15% | ≤ 15% | ≤ 15% | ≤ 15% | 27.1% |  | 63% | inactive
C=C1NC(=O)C=C1c1ccccc1F | 58.3% | 69.7% |  | ≤ 15% | ≤ 15% | ≤ 15% | ≤ 15% | 37.8% | 51.3% | 72% | 
C=C1C(c2ccccc2F)=CC(=O)N1c1cccc(Cl)c1 | 49.6% | 57.3% |  | ≤ 15% | ≤ 15% | ≤ 15% | ≤ 15% | 38.7% | 46.9% | 64.4% | 
